Activity calls are given as the source filed them. The calls are words filed in the database; no cut-off is given here.
Columns and labels:
[1] = target: T1, DNA topoisomerase 1 (Homo sapiens, UniProt P11387); assay: Inhibition of recombinant human topoisomerase-1 expressed in baculovirus infected sf9 cells using supercoiled pBS SK(+) DNA as substrate after 15 mins by ethidium bromide staining based agarose gel electrophoresis method
T1 sequence (P11387 whole entry): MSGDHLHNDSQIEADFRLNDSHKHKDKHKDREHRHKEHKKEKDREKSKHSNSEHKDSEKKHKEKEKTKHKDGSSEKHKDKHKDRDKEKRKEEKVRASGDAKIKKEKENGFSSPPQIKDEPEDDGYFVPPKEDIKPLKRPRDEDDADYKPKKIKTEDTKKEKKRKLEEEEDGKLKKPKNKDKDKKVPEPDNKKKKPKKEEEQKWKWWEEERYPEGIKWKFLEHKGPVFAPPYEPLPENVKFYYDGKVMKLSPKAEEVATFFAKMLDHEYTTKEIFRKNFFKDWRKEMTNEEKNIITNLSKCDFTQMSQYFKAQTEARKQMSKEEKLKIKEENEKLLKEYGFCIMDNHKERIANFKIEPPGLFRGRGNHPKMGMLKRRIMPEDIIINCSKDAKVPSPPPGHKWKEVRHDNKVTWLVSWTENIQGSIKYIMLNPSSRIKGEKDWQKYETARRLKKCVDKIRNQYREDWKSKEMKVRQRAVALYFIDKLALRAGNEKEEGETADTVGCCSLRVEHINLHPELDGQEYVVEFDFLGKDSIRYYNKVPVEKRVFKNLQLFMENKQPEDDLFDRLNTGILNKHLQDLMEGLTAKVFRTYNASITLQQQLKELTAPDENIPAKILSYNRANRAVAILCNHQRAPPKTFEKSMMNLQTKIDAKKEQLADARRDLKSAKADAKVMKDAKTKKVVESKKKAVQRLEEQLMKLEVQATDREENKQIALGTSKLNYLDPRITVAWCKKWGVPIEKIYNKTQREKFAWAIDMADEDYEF
How it was run: (§1)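 Relaxation assay: 90 fmol supercoiled pBS (SK+) DNA with 30 fmol recombinant Top1 (Sf-9/baculovirus). Compound either preincubated with Top1 for 5 min before DNA addition, or added simultaneously with DNA; then 37 °C for 15 min. Vehicle 2% DMSO. Read on 1% agarose gel. EC50 from mean ± SD of three experiments.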

[2] = target: T1, DNA topoisomerase 1; assay: Inhibition of recombinant human topoisomerase-1 expressed in baculovirus infected sf9 cells using supercoiled pBS SK(+) DNA as substrate preincubated for 5 mins followed by substrate addition measured after 15 mins by ethidium bromide staining based agarose gel electrophoresis method; how it was run: as §1
[3] = tested on: Bacteria; assay: Induction of relaxed pBluescript SK(+) DNA intercalation (unknown origin) assessed as negative supercoiling at 300 uM after 15 mins by agarose gel electrophoresis method
How it was run: (§2)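 Top1 unwinding assay: excess Top1 first relaxes 50 fmol supercoiled pBS (SK+) DNA, then the relaxed DNA is incubated with compound at 50, 100 or 300 μM (m-AMSA and etoposide as references). Negative supercoiling read on agarose gel.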

[4] = tested on: Bacteria; assay: Induction of relaxed pBluescript SK(+) DNA intercalation (unknown origin) assessed as negative supercoiling at 50 uM after 15 mins by agarose gel electrophoresis method; how it was run: as §2

Structure (SMILES)	EC50 [1]	EC50 [2]	Activity [3]	Activity [4]
COc1cc([C@@H]2c3cc4c(cc3[C@@H](O[C@@H]3O[C@@H]5CO[C@@H](C)O[C@H]5[C@H](O)[C@H]3O)[C@H]3COC(=O)[C@H]23)OCO4)cc(OC)c1O	–	–	inactive	–
Brc1ccc(-c2c3nc(c(-c4ccc(Br)cc4)c4ccc([nH]4)c(-c4ccncc4)c4nc(c(-c5ccncc5)c5ccc2[nH]5)C=C4)C=C3)cc1	> 50 µM	> 50 µM	–	–
Brc1ccc(-c2c3nc(c(-c4ccncc4)c4ccc([nH]4)c(-c4ccc(Br)cc4)c4nc(c(-c5ccncc5)c5ccc2[nH]5)C=C4)C=C3)cc1	> 50 µM	> 50 µM	–	–
C1=Cc2nc1c(-c1ccncc1)c1ccc([nH]1)c(-c1ccncc1)c1nc(c(-c3ccncc3)c3ccc([nH]3)c2-c2ccncc2)C=C1	> 50 µM	> 50 µM	–	–
COc1cc(NS(C)(=O)=O)ccc1Nc1c2ccccc2nc2ccccc12	–	–	–	Active

Second part, the molecule after the results:

EC50 [1]	EC50 [2]	Activity [3]	Activity [4]	Structure (SMILES)
> 50 µM	> 50 µM	–	–	C1=Cc2nc1c(-c1ccccc1)c1ccc([nH]1)c(-c1ccccc1)c1nc(c(-c3ccccc3)c3ccc([nH]3)c2-c2ccccc2)C=C1
> 50 µM	> 50 µM	–	–	Brc1ccc(-c2c3nc(c(-c4ccncc4)c4ccc([nH]4)c(-c4ccncc4)c4nc(c(-c5ccncc5)c5ccc2[nH]5)C=C4)C=C3)cc1
2.02 µM	0.563 µM	–	–	O=C(O)c1ccc(-c2c3nc(c(-c4ccc(C(=O)O)cc4)c4ccc([nH]4)c(-c4ccc(C(=O)O)cc4)c4nc(c(-c5ccc(C(=O)O)cc5)c5ccc2[nH]5)C=C4)C=C3)cc1
> 50 µM	> 50 µM	–	–	Brc1ccc(-c2c3nc(c(-c4ccc(-c5ccncc5)cc4)c4ccc([nH]4)c(-c4ccc(Br)cc4)c4nc(c(-c5ccc(-c6ccncc6)cc5)c5ccc2[nH]5)C=C4)C=C3)cc1
82.8 µM	63.4 µM	–	–	Nc1ccc(-c2ccc(-c3c4nc(c(-c5ccc(-c6ccc(N)cc6)cc5)c5ccc([nH]5)c(-c5ccncc5)c5nc(c(-c6ccncc6)c6ccc3[nH]6)C=C5)C=C4)cc2)cc1
1.97 µM	1.23 µM	–	–	CN(C)c1ccc(-c2c3nc(c(-c4ccc(N(C)C)cc4)c4ccc([nH]4)c(-c4ccc(N(C)C)cc4)c4nc(c(-c5ccc(C(=O)O)cc5)c5ccc2[nH]5)C=C4)C=C3)cc1

Source: ChEMBL document CHEMBL4024789, “Neutral Porphyrin Derivative Exerts Anticancer Activity by Targeting Cellular Topoisomerase I (Top1) and Promotes Apoptotic Cell Death without Stabilizing Top1-DNA Cleavage Complexes” (J Med Chem, 2018)
